Experiment [1] in a line: inhibitors of TNFa-induced NFkB p65 translocation, primary screen, imaging, HUVEC, MLSMR starter and 10KST1 sets (AID 438;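 active = inhibition above 20% together with a positive visual image hit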;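 note: compound added about 3h40 before a 20 min TNFalpha stimulation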;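 for inhibition: signal is the nuclear over cytoplasmic p65 intensity ratio per well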). The note with it: HUVEC TNFa-induced p65 nuclear translocation; cell count: measured here: nuclei count (cytotoxicity indicator), at 2.08 µM; inhibition: at 2 µM, stronger effect = higher value, 0% TNFa-plus-vehicle, 100% no-TNFa wells.
Experiment [2] can be described thus: reduction of polyQ htt aggregates in cells – imaging, exon1htt(103Q)mCFP cells, high-content imaging, primary screen (AID 483;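 active = visual image review flags a hit and inhibition of aggregation exceeds 20%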;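 note: compound exposure lasted 3 days before fixation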;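 for nuclei count: percent of the per-plate median nuclei count of sample wells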). The note with it: exon1htt(103Q)mCFP cell line, aggregate imaging, at 2 µM; inhibition of aggregation: stronger effect = higher value; nuclei count: measured here: cell count, toxicity.
The nature of experiment [3]: endothelial E-selectin expression blockers – imaging, HUVEC, immunofluorescence, MLSMR starter and 10KST1 sets, primary screen (AID 487;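 active = visually confirmed hit in the image check and inhibition above 20%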;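 for inhibition: signal is fraction of cell area covered by stained E-selectin grains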;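 for nuclei count: 100% = median nuclei count of all wells on the same plate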). The note with it: HUVEC TNFalpha-induced E-selectin immunofluorescence imaging, at 2 µM; inhibition: stronger effect = higher value; nuclei count: measured here: cell number, toxicity.
In experiment [4] the target is Voltage-gated potassium channel subunit beta-2 (Rattus norvegicus) (UniProt P62483). Description: inhibitors of rat Kvbeta2 reductase activity – biochemical, NADPH fluorescence, primary screen (AID 622;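 active = fluorescence slope higher than the sample average by over 3 SD, cut at about -0.22 in these data, passing the limit was not always enough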;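 note: slope of raw intensity against log time taken from 70 to 1610 s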). The settings on record: recombinant KvBeta, 4-cyanobenzaldehyde reduction, at 10 µM, stronger effect = higher value.
Experiment [5] has the same target. The experiment in a line: enhancers of rat Kvbeta2 NADPH turnover – biochemical, NADPH fluorescence, primary screen (AID 623).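 Note: fluorescence intensity change per second fitted from 20 to 320 s.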 The settings on record: Recombinant KvBeta, NADPH fluorescence decrease slope, 10 min; at 10 µM; stronger effect = lower value.
For experiment [6], the target named is Muscarinic acetylcholine receptor M4 (Homo sapiens) (UniProt P08173). Description: M4-linked GIRK flux change, two-sided – cell-based, HEK293 M4/GIRK, thallium flux, BTC-AM, M4 allosteric agonist project, primary screen (AID 625;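 active = fluorescence slope after compound addition differing from the mean of all tested samples at 99.7% confidence, mostly higher but some lower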;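 note: thallium influx through GIRK channels coupled to M4 in HEK293 cells with BTC-AM dye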). The settings on record: at 10 µM, actives lie on both sides. The essentials:
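System: HEK293 cells with M4 receptor and GIRK channels | Incubation: Cells overnight at 37 °C, BTC-AM loading 1 h, reads 2 min total | Technique: Kinetic BTC-AM fluorescence sampled at 1 Hz, 10 s pre-addition baseline | Measure: Post-addition slope, 15–24 s, of baseline-normalized fluorescence | Control set: Carbachol positive, DMSO negative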

Experiment [7] is described as follows: blockers of RIG-like receptor reporter activation – cell-based, Sendai virus stimulus, luciferase, 10K MLSCN set, TLR/RLR signaling modifier project, primary screen (AID 602276;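 active = inhibition at or above 50% at 10 µM; inactive = inhibition below 50%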;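 note: firefly luciferase from ISG56 promoter only with Renilla not read in this screen; 0% = Sendai virus plus DMSO and 100% = medium plus DMSO without virus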). The note with it: HEK293 RL24 IRF3 luciferase reporter, at 10 µM, stronger effect = higher value. Background: Reporter assays use an easily measured gene product as a stand-in for the process of interest.

Experiment [8] is described as follows: TLR3 IRF3 reporter activation blockers – cell-based, poly I:C stimulus, luciferase, 10K MLSCN set, primary screen (AID 602277;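 active = inhibition of the reporter signal at or above 50%; inactive = inhibition below 50%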). The settings on record: HEK293-TLR3 RL24 IRF3 luciferase reporter, at 10 µM, stronger effect = higher value.

This note sets out measurements from PubChem BioAssay.

The structures appear in SMILES notation. Activity calls are given as the source filed them.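 Rule for the calls, unless noted: active = NADPH fluorescence slope more negative than the mean of all samples by about 3 SD, 99.7% confidence; inactive = the rest.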

Sequence of Muscarinic acetylcholine receptor M4 (Homo sapiens) (P08173 whole entry, looked up): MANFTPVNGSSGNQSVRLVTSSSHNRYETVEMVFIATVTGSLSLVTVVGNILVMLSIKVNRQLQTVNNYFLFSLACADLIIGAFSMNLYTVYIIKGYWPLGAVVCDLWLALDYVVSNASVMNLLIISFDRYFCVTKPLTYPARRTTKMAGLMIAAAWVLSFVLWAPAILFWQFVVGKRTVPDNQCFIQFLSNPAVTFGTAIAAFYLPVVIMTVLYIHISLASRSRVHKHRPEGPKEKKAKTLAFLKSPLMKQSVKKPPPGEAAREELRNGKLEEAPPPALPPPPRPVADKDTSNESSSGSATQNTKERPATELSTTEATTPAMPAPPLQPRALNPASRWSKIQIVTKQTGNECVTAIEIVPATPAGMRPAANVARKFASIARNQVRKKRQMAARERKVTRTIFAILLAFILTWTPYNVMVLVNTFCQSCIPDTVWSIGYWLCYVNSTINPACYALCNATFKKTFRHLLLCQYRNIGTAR
Sequence of Voltage-gated potassium channel subunit beta-2 (Rattus norvegicus) (P62483 whole entry, looked up): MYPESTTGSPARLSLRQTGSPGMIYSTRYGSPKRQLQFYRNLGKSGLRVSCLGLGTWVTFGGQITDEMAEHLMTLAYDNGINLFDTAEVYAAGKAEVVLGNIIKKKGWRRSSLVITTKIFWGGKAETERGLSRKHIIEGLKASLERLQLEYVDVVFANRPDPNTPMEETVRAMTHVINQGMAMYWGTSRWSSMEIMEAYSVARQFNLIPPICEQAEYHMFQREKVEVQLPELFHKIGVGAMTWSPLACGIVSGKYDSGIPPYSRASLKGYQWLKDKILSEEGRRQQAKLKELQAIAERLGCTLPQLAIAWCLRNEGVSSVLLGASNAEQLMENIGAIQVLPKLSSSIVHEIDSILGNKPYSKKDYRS

Consider `COC(=O)C1=C(C)NC(=O)C1(NC(=O)c1cccnc1)C(F)(F)F` (centres undefined), for which, in experiment [1], the cell count worked out at 609. In addition, the inhibition (usually the relative decrease from the control value, in per cent) in experiment [1] is -3.9% (inactive); in experiment [3], -68.7% (inactive); in experiment [7], -31.4% (inactive); in experiment [8], 56.2% (active). In experiment [2], the inhibition of aggregation is -6.9% (inactive). Further, the nuclei count amounted to 87.8% in experiment [2] and 103% in experiment [3]. For the same compound, the results for the fluorescence slope in experiment [4] and in experiment [6] were -0.565 (inactive) and 0.00444 (inactive), respectively. The NADPH fluorescence slope in experiment [5] is -2.9e-05 (inactive).
For the compound `COc1ccc(OCC(=O)N2CCN(C(=O)c3cccs3)CC2)cc1`, the cell count in experiment [1] worked out at 365. Besides, the inhibition in experiment [1] is -7% (inactive); in experiment [3], -51.4% (inactive); in experiment [7] it was 21.2% (inactive); in experiment [8], 17.7% (inactive). Further, the inhibition of aggregation in experiment [2] was -31.2% (inactive). Also, the nuclei count in experiment [2] was 89%; in experiment [3], 124%. Also, the values for the fluorescence slope in experiment [4] and in experiment [6] were -0.57 (inactive) and 0.00633 (inactive), respectively. Also, the NADPH fluorescence slope in experiment [5] is -5.4e-05 (inactive).
For `C=CCn1c(COc2ccccc2F)nnc1SCC(=O)N1CC(=O)Nc2ccccc21`, in experiment [1], the cell count came out at 390. Besides, the inhibition is -23.5% (inactive) in experiment [1], 4% (inactive) in experiment [3], -13.7% (inactive) in experiment [7] and -13.8% (inactive) in experiment [8]. Besides, in experiment [2], the inhibition of aggregation was 28% (inactive). Besides, the nuclei count turned out to be 100% in experiment [2] and 121% in experiment [3]. For the same compound, the fluorescence slope is -0.355 (inactive) in experiment [4] and 0.00612 (inactive) in experiment [6]. Moreover, the NADPH fluorescence slope in experiment [5] was 2.1e-06 (inactive).
`Cc1ccc(S(=O)(=O)N(C)Cc2cc3ccccc3[nH]c2=O)cc1`: the cell count in experiment [1] was determined as 544. The inhibition in experiment [1] is -5% (inactive); in experiment [3], 29.4% (inactive); in experiment [7], 8.78% (inactive); in experiment [8], 70.5% (active). The inhibition of aggregation in experiment [2] is 12.8% (inactive). In addition, the nuclei count in experiment [2] was 99.8%; in experiment [3], 104%. Besides, the fluorescence slope is -0.52 (inactive) in experiment [4] and 0.00517 (inactive) in experiment [6]. For the same compound, the NADPH fluorescence slope in experiment [5] is -0.000101 (inactive).
As to `CCCn1c(NCc2ccc3c(c2)OCO3)nc2ccccc21`, the cell count in experiment [1] was 650. In addition, the inhibition in experiment [1] is -6.8% (inactive); in experiment [3] it was 32% (inactive); in experiment [7], -9.91% (inactive); in experiment [8] it was -7.89% (inactive). Besides, the inhibition of aggregation in experiment [2] was 2.4% (inactive). Further, the nuclei count in experiment [2] turned out to be 97.6%; in experiment [3] it was 93.5%. Besides, the fluorescence slope is -0.537 (inactive) in experiment [4] and 0.00348 (inactive) in experiment [6]. In addition, in experiment [5], the NADPH fluorescence slope is -5.7e-05 (inactive).
On to `CCOC(=O)N1CCN(C(=O)Nc2ccc(Cl)cc2)CC1`, for which, in experiment [1], the cell count is 356. For the same compound, the inhibition in experiment [1] was -3.2% (inactive); in experiment [3] it was 21.3% (inactive); in experiment [7], 10.8% (inactive); in experiment [8] it was 3.42% (inactive). For the same compound, the inhibition of aggregation in experiment [2] is 10.6% (inactive). Further, the nuclei count in experiment [2] is 99.4%; in experiment [3], 103%. For the same compound, the fluorescence slope is -0.462 (inactive) in experiment [4] and 0.00495 (inactive) in experiment [6]. Further, the NADPH fluorescence slope in experiment [5] was -4.1e-05 (inactive).
For `COc1ccc(Cn2c(=O)[nH]c3cc(C(=O)NCCCN4CCCC4)ccc3c2=O)cc1`, in experiment [1], the cell count was determined as 474. For the same compound, the inhibition in experiment [1] was -5.2% (inactive); in experiment [3], 30.4% (inactive); in experiment [7], 11% (inactive); in experiment [8], -6.33% (inactive). Also, in experiment [2], the inhibition of aggregation was 30.8% (inactive). Besides, the values for the nuclei count in experiment [2] and in experiment [3] were 88.2% and 139%, respectively. Moreover, the fluorescence slope in experiment [4] was -0.26 (inactive); in experiment [6] it was 0.00648 (inactive). The NADPH fluorescence slope in experiment [5] was -1.4e-05 (inactive).
Regarding `COc1ccc(C(C)(C)C)cc1NC(=O)Nc1ccc2c(c1)OCO2`, the cell count in experiment [1] amounted to 433. The inhibition in experiment [1] was 2.7% (inactive); in experiment [3], -13.1% (inactive); in experiment [7], -6.55% (inactive); in experiment [8], -2.75% (inactive). For the same compound, the inhibition of aggregation in experiment [2] was 7.4% (inactive). Further, the nuclei count in experiment [2] was 102%; in experiment [3], 96.8%. Moreover, the results for the fluorescence slope in experiment [4] and in experiment [6] were -0.577 (inactive) and 0.0063 (inactive), respectively. In addition, the NADPH fluorescence slope in experiment [5] is -8.3e-06 (inactive).
Consider `CCOC(=O)c1c(NC(=O)OC)sc(C(=O)N(C)C)c1C`, for which, in experiment [1], the cell count was determined as 321. Also, the inhibition in experiment [1] was -5.4% (inactive); in experiment [3] it was 1.1% (inactive); in experiment [7], 7.2% (inactive); in experiment [8], 14.6% (inactive). For the same compound, the inhibition of aggregation in experiment [2] was 1.3% (inactive). Besides, the nuclei count was 103% in experiment [2] and 115% in experiment [3]. The fluorescence slope in experiment [4] was -0.312 (inactive); in experiment [6], 0.00682 (inactive). Further, the NADPH fluorescence slope in experiment [5] was -4.5e-05 (inactive).
As for `COc1cccc(C(=O)CSc2nnc(COc3cccc4cccnc34)o2)c1`, in experiment [1], the cell count is 558. The inhibition in experiment [1] is -6.3% (inactive); in experiment [3], -1.4% (inactive); in experiment [7], -8.03% (inactive); in experiment [8] it was -13.7% (inactive). Also, the inhibition of aggregation in experiment [2] was -10.3% (inactive). For the same compound, the nuclei count in experiment [2] was found to be 117%; in experiment [3] it was 197%. Also, the results for the fluorescence slope in experiment [4] and in experiment [6] were -0.51 (inactive) and 0.00397 (inactive), respectively. The NADPH fluorescence slope in experiment [5] was 3.4e-05 (inactive).
Regarding `COc1nc(N2CCOCC2)nc(-n2cccc2)n1`, the cell count in experiment [1] turned out to be 534. Also, the inhibition in experiment [1] is -4.1% (inactive); in experiment [3] it was 52.3% (inactive); in experiment [7] it was 2.29% (inactive); in experiment [8] it was 4.71% (inactive). Also, in experiment [2], the inhibition of aggregation was 3% (inactive). The values for the nuclei count in experiment [2] and in experiment [3] were 99.6% and 80.1%, respectively. The figures for the fluorescence slope in experiment [4] and in experiment [6] were -0.547 (inactive) and 0.00492 (inactive), respectively. In addition, the NADPH fluorescence slope in experiment [5] was -7.1e-05 (inactive).
On to `CCOCC(=O)Nc1nc2ccc(OC)cc2s1`, for which the cell count in experiment [1] came out at 411. The inhibition in experiment [1] was 2.9% (inactive); in experiment [3] it was -85.2% (inactive); in experiment [7], -34.1% (inactive); in experiment [8], -111% (inactive). The inhibition of aggregation in experiment [2] is -11.8% (inactive). In addition, the nuclei count in experiment [2] was 102%; in experiment [3], 127%. Besides, the fluorescence slope was -0.522 (inactive) in experiment [4] and 0.00427 (inactive) in experiment [6]. The NADPH fluorescence slope in experiment [5] was -0.000124 (inactive).
For the compound `C/C(=N\O)c1ccc2c3c([nH]c2c1)CCCC3`, in experiment [1], the cell count was 364. The inhibition in experiment [1] is -1.9% (inactive); in experiment [3], -78.7% (inactive); in experiment [7], -28% (inactive); in experiment [8] it was -111% (inactive). In experiment [2], the inhibition of aggregation was 6.7% (inactive). In addition, the nuclei count was determined as 87.1% in experiment [2] and 96.4% in experiment [3]. Moreover, the fluorescence slope in experiment [4] is -0.532 (inactive); in experiment [6], 0.006 (inactive). The NADPH fluorescence slope in experiment [5] was -3.8e-05 (inactive).
For `CCOC(=O)c1c(NC(=O)Cn2c(C)nc3ccccc32)sc2c1CCC2`, the cell count in experiment [1] was found to be 459. The inhibition in experiment [1] is -6.2% (inactive); in experiment [3] it was -75.4% (inactive); in experiment [7] it was 17.3% (inactive); in experiment [8], 24% (inactive). Moreover, the inhibition of aggregation in experiment [2] was 15.3% (inactive). Also, the nuclei count in experiment [2] worked out at 102%; in experiment [3], 112%. For the same compound, the fluorescence slope in experiment [4] was -0.552 (inactive); in experiment [6], 0.00437 (inactive). The NADPH fluorescence slope in experiment [5] is -2.4e-05 (inactive).
